# Measurements from ChEMBL document CHEMBL3392986, “Hydroxamic acids block replication of hepatitis C virus” (J Med Chem, 2015).
# Columns and labels:
# [1] = Cytotoxicity against human HuH7 cells assessed as inhibition of cell viability after 3 days by CellTiter 96 assay
# Hepatitis C virus [2] = experiment: Antiviral activity against HCV genotype 1b infected in human Huh7 cells after 3 days by luciferase reporter gene assay; format: functional, cell-based, Hepacivirus hominis; details: Huh-7, 72 h
# [3] = Therapeutic index, ratio of CC50 for human HuH7 cells to EC50 for HCV genotype 1b infected in human Huh7 cells
# Hepatitis C virus [4] = experiment: Antiviral activity against HCV genotype 1b infected in human Huh7 cells at 10 uM after 3 days by luciferase reporter gene assay; format: functional, Hepacivirus hominis; details: Huh-7, 72 h
# In short: (§1)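 Subgenomic luciferase replicon cells seeded at 6 X 10^3 per well. Next day, medium containing compound in DMSO, or DMSO alone, was added. After three days, luciferase read with ViViRen live-cell substrate. Percent inhibition is the triplicate average; 2mA served as control in single-dose runs.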
# [5] = Cytotoxicity against human HuH7 cells assessed as inhibition of cell viability at 10 uM after 3 days by CellTiter 96 assay; format: cell-based, Huh-7; details: read-out: INH
# In short: (§2)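 Replicon cells plated at 6 X 10^3 per well and treated the next day with compound in DMSO, DMSO alone or nothing for three days at 37 °C/5% CO2. Viability measured by CellTiter 96 AQueous One, absorbance 450 nm. Percent inhibition is the average of triplicate wells.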
# Hepatitis C virus [6] = experiment: Antiviral activity against HCV genotype 1b infected in human Huh7 cells assessed as reduction in viral RNA level at 2 uM after 3 days by RT-qPCR; format: functional, Hepacivirus hominis, Huh-7; set-up: scale not given: the % may be the effect or the level left
# In short: (§3)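 Replicon-bearing Huh7 cells, 6 X 10^3 per well, exposed to compound in DMSO or DMSO alone for three days at 37 °C/5% CO2. Replicon RNA quantified by TaqMan Cells-to-CT RT-qPCR with NS5B primers/probe, using GAPDH in parallel wells as reference. Level relative to DMSO-treated cells calculated as 2-∆∆CT. Triplicate wells.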
# Hepatitis C virus [7] = experiment: Antiviral activity against HCV genotype 1b infected in human Huh7 cells assessed as reduction in viral RNA level at 0.5 uM after 3 days by RT-qPCR; format: functional, Hepacivirus hominis, Huh-7; set-up: scale not given: the % may be the effect or the level left; details: in the assay text read “2 uM” for “0.5 uM”; in short: as §3
# Hepatitis C virus [8] = experiment: Antiviral activity against HCV genotype 1b infected in human Huh7 cells at 1 uM after 3 days by luciferase reporter gene assay; format: functional, Hepacivirus hominis; details: Huh-7, 72 h; in short: as §1
# [9] = Cytotoxicity against human HuH7 cells assessed as inhibition of cell viability at 1 uM after 3 days by CellTiter 96 assay; format: cell-based, Huh-7; details: read-out: INH; in short: as §2
Compound,CC50 at 72 h [1] [µM],EC50 (Hepatitis C virus [2]) [µM],selectivity ratio ([3]; HuH7 cells),inhibition at 10 µM (Hepatitis C virus [4]) [%],"cytotoxicity at 72 h, 10 µM [5] [%]",other results
O=C(/C=C/c1ccc(C(F)(F)F)cc1F)NO,14,0.12,117,,,
O=C(/C=C/c1c(F)cc(C(F)(F)F)cc1F)NO,12,0.54,22,,,
O=C(/C=C/c1ccccc1)NO,39,0.86,,,,selectivity ratio ([3]; huh-7): 45
O=C(O)/C=C/c1ccc(C(F)(F)F)cc1,,,,19,0,
O=C(/C=C/c1cccc(S(=O)(=O)Nc2ccccc2)c1)NO [BELINOSTAT],0.68,0.12,,,,selectivity ratio ([3]; huh-7): 6
O=C(/C=C/c1ccccn1)NO,,,,58,1,
COc1ccc(/C=C/C(=O)NO)cc1,,,,15,0,
O=C(NO)c1cc2cc(Cl)ccc2s1,27,0.69,39,,,Activity (Hepatitis C virus [6]): 75%; Activity (Hepatitis C virus [7]): 75%
O=C(/C=C/c1ccc(C(F)(F)F)cc1)NO,25,0.14,178,,,
O=C(NO)c1cn(Cc2ccccc2)c2ccccc12,,,,99,92,
O=C(O)c1sc2ccccc2c1S(=O)(=O)c1ccccc1,,,,19,2,
O=C(/C=C/c1ccc(C(F)(F)F)nc1)NO,19,0.4,48,,,
O=C(NO)c1c[nH]c2ccccc12,,,,0,,
COc1cc(NC(=O)CCCCCCC(=O)NO)ccc1-c1cnco1,2.6,0.21,12,,,
O=C(NO)c1cc2ccc([N+](=O)[O-])cc2s1,54,3.7,15,,,
O=C(C=C(c1ccccc1)c1ccccc1)NO,,,,64,4,
NC(=O)/C=C/c1ccc(C(F)(F)F)cc1,,,,6,1,
Cc1[nH]c2ccccc2c1CCNCc1ccc(/C=C/C(=O)NO)cc1 [PANOBINOSTAT],0.0035,,,,,
Cc1ccc(/C=C/C(=O)NO)cc1,,,,15,0,
O=C(NO)c1cc2ccccc2o1,54,1.8,30,,,
COC(=O)c1sc2ccccc2c1S(=O)(=O)c1ccccc1,,,,5,0,
Nc1ccccc1NC(=O)/C=C/c1ccc(C(F)(F)F)cc1,,,,94,82,
O=C(/C=C/c1ccncc1)NO,,,,20,0,
O=C(/C=C/c1ccc(Cl)cc1)NO,> 50,6,> 8,,,
O=C(/C=C/c1ccccc1C(F)(F)F)NO,,,,40,5,
O=C(/C=C/c1ccc(C(F)(F)F)cn1)NO,13,0.38,34,,,

Compound,CC50 at 72 h [1] [µM],EC50 (Hepatitis C virus [2]) [µM],selectivity ratio ([3]; HuH7 cells),inhibition at 10 µM (Hepatitis C virus [4]) [%],"cytotoxicity at 72 h, 10 µM [5] [%]",other results
O=C(/C=C/c1cccc(C(F)(F)F)c1)NO,,,,43,6,
O=C(NO)c1cc2ccc(C(F)(F)F)cc2s1,,,,83,13,"inhibition at 1 µM (Hepatitis C virus [8]): 0%; cytotoxicity at 72 h, 1 µM [9]: 4%"
O=C(NO)c1sc2ccccc2c1Sc1ccccc1,,,,8,4,
O=C(NO)c1ccc(C(F)(F)F)cc1,> 100,5.4,> 18,,,
O=C(NO)c1cc2ccccc2[nH]1,,,,45,7,
O=C(/C=C/c1cccnc1)NO,,,,40,2,
O=C(NO)c1cc2ccccc2n1-c1ccccc1,,,,41,15,
O=C(NO)c1cc2ccccc2s1,28,1,28,,,
Nc1ccccc1NC(=O)c1ccc(CNC(=O)OCc2cccnc2)cc1 [ENTINOSTAT],5.1,1.4,,,,selectivity ratio ([3]; huh-7): 4
CN1CCc2c(c3ccccc3n2Cc2ccc(C(=O)NO)cc2)C1 [TUBASTATIN A],,,,97,70,
O=C(NO)c1cc2cc([N+](=O)[O-])ccc2s1,34,2.4,14,,,
O=C(CCc1ccc(C(F)(F)F)cc1)NO,,,,35,0,
O=C(NO)c1cn(-c2ccccc2)c2ccccc12,,,,11,,
COc1ccc(Cn2ccc3ccc(C(=O)NO)cc32)cc1,11,1.8,6,,,
C/C(=C\C(=O)NO)c1ccccc1,59,3.2,18,,,
O=C(NO)c1sc2ccccc2c1[S+]([O-])c1ccccc1 (stereo unspecified),> 50,1.4,> 36,,,
O=C(NO)c1cc2cc(C(F)(F)F)ccc2s1,,,,94,0,"inhibition at 1 µM (Hepatitis C virus [8]): 16%; cytotoxicity at 72 h, 1 µM [9]: 10%"
O=C(/C=C/c1ccc(Cl)cc1Cl)NO [CINNAMIC ACID HYDROXAMATE],8.1,0.078,104,,,
COC(=O)/C=C/c1ccc(C(F)(F)F)cc1,,,,0,1,
CS(=O)(=O)c1ccc(/C=C/C(=O)NO)cc1,,,,93,0,"inhibition at 1 µM (Hepatitis C virus [8]): 30%; cytotoxicity at 72 h, 1 µM [9]: 0%"
O=C(NCC1(c2nc(-c3ccccc3)cs2)CCOCC1)c1cccc(-c2noc(C(F)(F)F)n2)c1,,,,22,21,
O=C(/C=C/c1ccc(C(F)(F)F)cc1Cl)NO,15,1.1,14,,,
O=C(NO)c1cc2ccccc2n1Cc1ccccc1,,,,82,28,
O=C(/C=C/c1ccc([N+](=O)[O-])cc1)NO,29,0.45,64,,,
N#Cc1ccc(/C=C/C(=O)NO)cc1,,,,99,18,"inhibition at 1 µM (Hepatitis C virus [8]): 45%; cytotoxicity at 72 h, 1 µM [9]: 16%"
